Results as given in publication PMC12744306 (Probiotics and antimicrobial proteins, 2024).
In brackets after ≈: the same amount, converted by molar mass. Like-named read-outs stand apart in the source and are kept apart here. Positions of bridges follow the written chain, without caps; N, C: chain ends. Non-standard residues stand in square brackets, D forms with d. Residues, ends and D or L forms follow the SMILES beside them. No end group written: not given here. *: point of attachment. X1 = CC[C@H](C)CCCCC(=O)*; Dab = NCC[C@H](N)C(=O)O

Assays:
S. aureus USA300 [1] = assay type: cell-based; conditions: for activity against S. aureus USA300 under all these conditions: pH 6.2/8.1, 150 mM NaCl, human serum; for MIC in the presence of 150 mM NaCl: S. aureus
P. aeruginosa E411-17 [2] = assay: Effects of pH, salts and serum on peptide activity; assay type: cell-based; conditions: different pH, salt and serum conditions
MRSA USA300 = assay: Killing kinetics; assay type: cell-based, S. aureus; conditions: 4 × MIC, ~10^5 CFU/mL in MHB, 37°C, CFU count
Outline: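 MRSA USA300 was grown in MHB to OD600 ~0.3, then diluted to OD600 0.001 (~10⁵ CFU/mL). 1 mL was incubated at 37°C with test compound or reference antibiotic at 4× MIC. At 15, 30, 60, 90 and 120 min, 50 μL was serially diluted in PBS and plated on mannitol salt agar. CFU were counted after overnight growth at 37°C.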

S. epidermidis 1457 = assay type: cell-based
S. aureus USA300 [3] = assay type: cell-based
Human liver HepG2 cells = assay type: cell-based
bacteria = conditions: cited from earlier work
E. coli = conditions: cited from earlier work
E. coli E423-17 = assay type: cell-based
human red blood cells = assay: Hemolytic assay; assay type: cell-based; conditions: 2% hRBC, 37°C, 1 h; for hemolysis: relative to 1% Triton X-100
P. aeruginosa E411-17 [4] = assay type: cell-based
K. pneumoniae E406-17 = assay type: cell-based; conditions: not shown
A. baumannii B28-16 = assay type: cell-based
[5] = system: Human keratinocytes (HaCaT); assay: Cytotoxicity assay; assay type: cell-based; conditions: 24 h, MTS
P. aeruginosa E411-17 [6] = assay: Killing kinetics; assay type: cell-based; conditions: 4 × MIC, ~10^5 CFU/mL in MHB, 37°C, CFU count
[7] = Table 3, sequence reversal experiment

For `CCCCCCCCCC(=O)N[C@@H](Cc1c[nH]c2ccccc12)C(=O)N[C@H](CC(N)=O)C(=O)N[C@@H](CC(=O)O)C(=O)N[C@@H]1C(=O)NCC(=O)N[C@@H](CCCN)C(=O)N[C@@H](CC(=O)O)C(=O)N[C@H](C)C(=O)N[C@@H](CC(=O)O)C(=O)NCC(=O)N[C@H](CO)C(=O)N[C@@H]([C@H](C)CC(=O)O)C(=O)N[C@@H](CC(=O)c2ccccc2N)C(=O)O[C@@H]1C` [Daptomycin, reference compound], the “activity against S. aureus USA300 under all these conditions” value (S. aureus USA300 [1]) was “remained potent”, the “activity against P. aeruginosa under all the conditions tested” value (P. aeruginosa E411-17 [2]) was “did not display any activity” and the “time to kill MRSA USA300” value (MRSA USA300) was about 90 min. The “minimal inhibitory concentration (MIC), S. epidermidis 1457” value (S. epidermidis 1457; 1457) was 0.5 µM (≈ 0.81 µg/mL), the “minimal inhibitory concentration (MIC), S. aureus USA 300” value (S. aureus USA300 [3]; USA300) was 0.5 µM (≈ 0.81 µg/mL) and the “toxicity to HepG2” value (Human liver HepG2 cells; 24 h, MTS) was “subtle effects”.
In the case of LLGDFFRKSK-NH2 [LL-10], the “antibacterial activity in the standard Mueller Hinton Broth (MHB)” value (“antibacterial activity” for short) (bacteria) is listed as “not antibacterial”.
In the case of RIKDFLRNLV-NH2 [RIK-10], the “activity against E. coli in standard MHB” value (E. coli) is listed as “active”.
In the case of RKSKEKIGK-NH2 [RK-9], the “antibacterial activity” value (bacteria) is given as “not antibacterial”.
For KRIVQRIK-NH2 [KR-8], the “antibacterial activity” value (bacteria) is listed as “not antibacterial”.
For RWWKKWWGK-NH2 [RK-9+], the “minimal inhibitory concentration (MIC), E. coli E423-17” value (E. coli E423-17; E423-17) was 4 to 8 µM, the “HC10 (10% hemolytic concentration)” value (human red blood cells) was over 400 µM and the “MIC in the presence of 150 mM NaCl” value (S. aureus USA300 [1]) was 16 to 32 µM. The “minimal inhibitory concentration (MIC), P. aeruginosa E411-17” value (P. aeruginosa E411-17 [4]; E411-17) was 16 µM, the “toxicity to HepG2” value (Human liver HepG2 cells) was “subtle effects” and the “LC50, HepG2” value (Human liver HepG2 cells; 24 h, MTS) was over 100 µM.
In the case of RWKRFLRNWV-NH2 [RIK-10+], the “minimal inhibitory concentration (MIC), E. coli E423-17” value (E. coli E423-17; E423-17) is reported as 4 µM, the “MIC, K. pneumoniae E406-17” value (K. pneumoniae E406-17) is reported as 32 µM and the “minimal inhibitory concentration (MIC), A. baumannii B28-16” value (A. baumannii B28-16) is reported as 8 µM. The hemolysis (human red blood cells; at 400 μM) was 18%, the “MIC in the presence of 150 mM NaCl” value (S. aureus USA300 [1]) was over 32 µM and the “50% lethal concentration (LC50), HaCaT” value [5] was 100 µM. The “minimal inhibitory concentration (MIC), P. aeruginosa E411-17” value (P. aeruginosa E411-17 [4]; [7]) was 4 µM, the “minimal inhibitory concentration (MIC), S. epidermidis 1457” value (S. epidermidis 1457; 1457) was 64 µM and the “minimal inhibitory concentration (MIC), S. aureus USA 300” value (S. aureus USA300 [3]; [7]) was 16 µM. The “LC50, HepG2” value (Human liver HepG2 cells; 24 h, MTS) was 100 µM.
For LWGRFFRKWK-NH2 [LL-10+], the “minimal inhibitory concentration (MIC), E. coli E423-17” value (E. coli E423-17; [7]) was 32 µM, the “minimal inhibitory concentration (MIC), A. baumannii B28-16” value (A. baumannii B28-16) was 64 µM and the “HC10 (10% hemolytic concentration)” value (human red blood cells) was over 400 µM. The “MIC in the presence of 150 mM NaCl” value (S. aureus USA300 [1]) was over 32 µM, the “minimal inhibitory concentration (MIC), S. epidermidis 1457” value (S. epidermidis 1457; [7]) was 32 µM and the “minimal inhibitory concentration (MIC), S. aureus USA 300” value (S. aureus USA300 [3]; [7]) was 16 µM. For the same compound, the “toxicity to HepG2” value (Human liver HepG2 cells) was “subtle effects” and the “LC50, HepG2” value (Human liver HepG2 cells; 24 h, MTS) was over 100 µM.
With `CC[C@H](C)CCCCC(=O)N[C@@H](CCN)C(=O)N[C@H](C(=O)N[C@@H](CCN)C(=O)N[C@H]1CCNC(=O)[C@H]([C@@H](C)O)NC(=O)[C@H](CCN)NC(=O)[C@H](CCN)NC(=O)[C@H](CC(C)C)NC(=O)[C@@H](CC(C)C)NC(=O)[C@H](CCN)NC1=O)[C@@H](C)O` [Colistin, reference compound] (X1-[Dab]T[Dab][Dab][Dab][dL]L[Dab][Dab]T; lactam 4-C (inferred); N-terminus assumed) the “time to eliminate P. aeruginosa” value (P. aeruginosa E411-17 [6]) was 30 min, the “lysis of human red blood cells” value (human red blood cells; at 400 μM, 545 nm) was “did not lyse” and the “activity against S. aureus USA300 under all these conditions” value (S. aureus USA300 [1]) was “inactive”. The “toxicity to HaCaT” value ([5]; at 100 μM) was “little toxicity”, the “activity against P. aeruginosa under all the conditions tested” value (P. aeruginosa E411-17 [2]) was “retained pseudomonacidal activity” and the “toxicity to HepG2” value (Human liver HepG2 cells; 24 h, MTS) was “subtle effects”.
For KRWWQWWK-NH2 [KR-8+], the “minimal inhibitory concentration (MIC), E. coli E423-17” value (E. coli E423-17; E423-17) was 4 to 8 µM, the “minimal inhibitory concentration (MIC), A. baumannii B28-16” value (A. baumannii B28-16) was 16 µM and the “HC10 (10% hemolytic concentration)” value (human red blood cells) was 300 µM. The hemolysis (human red blood cells; at 400 μM) was 18%, the “MIC in the presence of 150 mM NaCl” value (S. aureus USA300 [1]) was 16 to 32 µM and the “minimal inhibitory concentration (MIC), S. epidermidis 1457” value (S. epidermidis 1457; 1457) was 16 µM. The “LC50, HepG2” value (Human liver HepG2 cells; 24 h, MTS) was 12.5 µM.
